Results from article PMC2645915 (Biochemistry, 2008).
Substitutions are numbered along the chain they refer to. Names and notes keep the numbering of the source. Values belong to the molecule of their own block, whether it stands above or below them.

How the values were obtained:
[1] = molecular target: T1, methionine synthase reductase (MSR), human, I22/S175 background (Homo sapiens, UniProt Q9UBK8); test: isothermal titration calorimetry; type: binding
T1 sequence (Q9UBK8 1-698): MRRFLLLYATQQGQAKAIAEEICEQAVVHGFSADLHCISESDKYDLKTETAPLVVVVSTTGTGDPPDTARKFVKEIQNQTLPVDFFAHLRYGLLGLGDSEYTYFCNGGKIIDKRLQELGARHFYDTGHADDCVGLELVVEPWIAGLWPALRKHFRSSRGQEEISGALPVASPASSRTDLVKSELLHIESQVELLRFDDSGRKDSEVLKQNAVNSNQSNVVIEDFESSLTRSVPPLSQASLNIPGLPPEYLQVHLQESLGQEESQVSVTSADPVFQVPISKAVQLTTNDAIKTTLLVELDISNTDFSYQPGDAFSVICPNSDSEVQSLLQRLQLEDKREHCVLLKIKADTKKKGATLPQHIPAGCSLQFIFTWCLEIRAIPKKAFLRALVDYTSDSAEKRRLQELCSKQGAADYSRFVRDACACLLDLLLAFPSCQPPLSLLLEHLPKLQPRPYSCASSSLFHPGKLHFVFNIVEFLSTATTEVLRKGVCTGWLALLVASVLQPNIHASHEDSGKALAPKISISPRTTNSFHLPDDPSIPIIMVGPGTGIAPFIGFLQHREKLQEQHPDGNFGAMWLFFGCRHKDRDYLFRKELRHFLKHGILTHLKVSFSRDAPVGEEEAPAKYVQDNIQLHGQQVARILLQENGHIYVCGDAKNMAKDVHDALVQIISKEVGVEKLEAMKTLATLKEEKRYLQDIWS
Outline: (§1)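 Recombinant wild-type or A129T MSR, 30-50 µM by Bradford and A454, was dialysed overnight against 50 mM Tris-HCl pH 7.5, filtered and degassed. NADP+ (500-850 µM) in the syringe was injected stepwise at 300 s intervals. Heats were corrected for dilution using post-saturation injections and fitted to a single-site model for KA and ΔH°. Runs were done in duplicate or triplicate.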

[2] = molecular target: T2, methionine synthase reductase (MSR), human, I22/S175 background (Homo sapiens, UniProt Q9UBK8, A129T); test: isothermal titration calorimetry; type: binding
T2 sequence (Q9UBK8 1-698 A129T): T1 sequence (Q9UBK8 1-698) with A129T
Outline: as §1

purified protein = substrate: NC(=O)C1=CN([C@@H]2O[C@H](COP(=O)(O)OP(=O)(O)OC[C@H]3O[C@@H](n4cnc5c(N)ncnc54)[C@H](OP(=O)(O)O)[C@@H]3O)[C@@H](O)[C@H]2O)C=CC1; test: purified protein; type: biochemical, Homo sapiens; conditions: cytochrome c as acceptor, 50 mM Tris pH 7.5, 37°C

Kd [1]: 54 ± 5.3 µM
Kd [2]: 32 ± 2.9 µM
Molecule: NC(=O)c1ccc[n+]([C@@H]2O[C@H](COP(=O)(O)OP(=O)(O)OC[C@H]3O[C@@H](n4cnc5c(N)ncnc54)[C@H](OP(=O)(O)O)[C@@H]3O)[C@@H](O)[C@H]2O)c1 [NADP^+]

B1: methionine synthase reductase (MSR), human, I22/S175 background (Homo sapiens; A129T) (protein)
chain: T1 sequence (Q9UBK8 1-698) with A129T
Km (purified protein): 2.8 µM
